Assay results as given in ChEMBL document CHEMBL1158697, “Synthesis and biological evaluation of a natural ester sintenin and its synthetic analogues” (J Nat Prod, 2005).

Columns and labels:
PC-3 = assay: Cytotoxicity against human PC3 cells after 72 hrs by MTT assay; format: functional, cell-based; details: PC-3, 72 h
How it was run: (§1)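 Cells allowed to attach as monolayers, then exposed to compounds at various concentrations in culture medium for 72 h; controls got deionized water (compound stock solvent). MTT added ([…]) for 3 h, supernatant removed, cells dissolved in DMSO, absorbance at 570 nm. CC50 = concentration reducing MTT signal 50% versus untreated controls.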

KB = assay: Cytotoxicity against human KB cells after 72 hrs by MTT assay; format: functional, cell-based; how it was run: as §1
[1] = Inhibition of alpha glucosidase
How it was run: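 α-Glucosidase (25 µL at 0.2 U/mL) with p-nitrophenyl-α-D-glucopyranoside (25 µL of 23.2 mM), sample at various concentrations, in 67 mM phosphate buffer pH 6.8. Reaction stopped with 1 M Na2CO3; p-nitrophenol release read at 405 nm. Blanks lacked enzyme; negative control had buffer instead of sample; acarbose as positive control. Percent inhibition from corrected ODs; IC50 calculated from this.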

CNE = assay: Cytotoxicity against human CNE cells after 72 hrs by MTT assay; format: functional, cell-based; how it was run: as §1
A549 = assay: Cytotoxicity against human A549 cells after 72 hrs by MTT assay; format: functional, cell-based; details: A549, 72 h; how it was run: as §1
[2] = Cytotoxicity against human Bel7404 cells after 72 hrs by MTT assay; format: functional, cell-based; details: BEL-7404, 72 h; how it was run: as §1
HeLa = assay: Cytotoxicity against human HeLa cells after 72 hrs by MTT assay; format: functional, cell-based; how it was run: as §1

Compound | IC50 (PC-3) | IC50 (KB) | IC50 [1] | IC50 (CNE) | IC50 (A549) | IC50 [2] | IC50 (HeLa)
O=C(/C=C/c1ccc(O)cc1)OC/C=C/c1ccccc1 | 143 µM | > 100 µg/mL | 65 µM | 162 µM | 120 µM | > 100 µg/mL | 160 µM
O=C(/C=C/c1ccc(O)c(O)c1)OC/C=C/c1ccccc1 | 123 µM | 54 µM | 97 µM | 214 µM | 71 µM | 91 µM | 171 µM
COc1ccc(/C=C/COC(=O)/C=C/c2cc(OC)c(OC)c(OC)c2)cc1OC | 80 µM | > 100 µg/mL | – | > 100 µg/mL | 172 µM | 212 µM | 64 µM
COc1ccc(/C=C/COC(=O)/C=C/c2ccc([N+](=O)[O-])cc2)cc1OC | 212 µM | 165 µM | – | > 100 µg/mL | > 100 µg/mL | > 100 µg/mL | > 100 µg/mL
COc1cc(/C=C/COC(=O)/C=C/c2cc(OC)c(OC)c(OC)c2)cc(OC)c1OC | 189 µM | 206 µM | 110 µM | 50 µM | 180 µM | > 100 µg/mL | 43 µM
O=C(CCc1ccc(O)c(O)c1)OCCCc1ccccc1 | 189 µM | 125 µM | 73 µM | 235 µM | 138 µM | > 100 µg/mL | 171 µM
COCOc1ccc(/C=C/C(=O)OC/C=C/c2ccc(OC)cc2)cc1 | 226 µM | > 100 µg/mL | – | > 100 µg/mL | > 100 µg/mL | > 100 µg/mL | 46 µM
COc1ccc(/C=C/COC(=O)/C=C/c2ccc(O)cc2)cc1 | 88 µM | 143 µM | – | 40 µM | 72 µM | 193 µM | 95 µM
COc1ccc(CCCOC(=O)CCc2cc(OC)c(OC)c(OC)c2)cc1OC | 104 µM | 124 µM | – | > 100 µg/mL | > 100 µg/mL | > 100 µg/mL | > 100 µg/mL
COc1ccc(CCCOC(=O)CCc2ccc(O)cc2)cc1 | 283 µM | 820 µM | – | 287 µM | 186 µM | 108 µM | > 100 µg/mL
COCOc1ccc(/C=C/C(=O)OC/C=C/c2ccccc2)cc1OCOC | > 1000 µM | 202 µM | – | > 100 µg/mL | > 100 µg/mL | > 100 µg/mL | > 1000 µM
COc1ccc(/C=C/COC(=O)/C=C/c2ccc(OC)c(OC)c2)cc1OC | 92 µM | 133 µM | – | > 100 µg/mL | 181 µM | 136 µM | 86.7 µM
COc1ccc(/C=C/C(=O)OC/C=C/c2ccc(OC)c(OC)c2)cc1 | 181 µM | > 100 µg/mL | – | > 100 µg/mL | > 100 µg/mL | > 100 µg/mL | 167 µM
C[C@H]1O[C@H](O[C@H]2[C@H](O)[C@@H](O)[C@@H](O[C@H]3[C@H](O)[C@@H](O)C(O)O[C@@H]3CO)O[C@@H]2CO)[C@H](O)[C@@H](O)[C@@H]1N[C@H]1C=C(CO)[C@@H](O)[C@H](O)[C@H]1O (stereo partly drawn) [ACARBOSE] | – | – | 680 µM | – | – | – | –
